In experiment [1] the test system is Cucumis sativus. The experiment is described as follows: Phytotoxic activity against Cucumis sativus (cucumber)seeds assessed as inhibition of radicle growth at 10^-3 mol/l at 25 degC after 72 hr by filter-paper based radicle elongation assay. It counts as functional. In a few lines:
(§1)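 Test compounds suspended and sonicated 5 min. Aliquots of 4 mL wetted two sheets of filter paper in glass Petri dishes, with 20 seeds per dish. Tested at 10⁻⁴ and 10⁻³ mol L⁻¹. Incubated 72 h at 25 °C under fluorescent light. Radicle length measured and germination recorded (radicle ≥1 mm). Completely randomized design, five replications. Results as % radicle growth inhibition vs untreated controls; Tukey's test, P 0.05.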

In experiment [2] the test system is Cucumis sativus. The experiment in a line: Phytotoxic activity against Cucumis sativus (cucumber)seeds assessed as inhibition of radicle growth at 10^-4 mol/l at 25 degC after 72 hr by filter-paper based radicle elongation assay. It counts as functional. In a few lines:
as §1

Experiment [3] has as its system Sorghum bicolor. The experiment is described as follows: Phytotoxic activity against Sorghum bicolor seeds assessed as inhibition of radicle growth at 10^-3 mol/l at 25 degC after 72 hr by filter-paper based radicle elongation assay. It counts as functional. In a few lines: as §1
Experiment [4] relates to Sorghum bicolor. The experiment is described as follows: Phytotoxic activity against Sorghum bicolor seeds assessed as inhibition of radicle growth at 10^-4 mol/l at 25 degC after 72 hr by filter-paper based radicle elongation assay. It counts as functional. In a few lines:
as §1

The test system of experiment [5] is Ipomoea grandifolia. The experiment is described as follows: Phytotoxicity against Ipomoea grandifolia pre-germinated seeds assessed as inhibition of aerial parts development at 5x10'-4 mol/l at 28 degC after 24 to 48 hr by sand based radicle elongation assay. It counts as functional.
Experiment [6] deals with Ipomoea grandifolia. The experiment in a line: Phytotoxicity against Ipomoea grandifolia pre-germinated seeds assessed as inhibition of root biomass development at 5x10'-4 mol/l at 28 degC after 24 to 48 hr by sand based radicle elongation assay. It counts as functional.
Experiment [7] has as its system Urochloa decumbens. The experiment is described as follows: Phytotoxicity against Urochloa decumbens seeds assessed as inhibition of aerial parts development at 5x10'-5 mol/kg measured at 21 days after seed sowing by green house trials. It counts as functional.
Experiment [8] relates to Urochloa decumbens. The experiment in a line: Phytotoxicity against Urochloa decumbens seeds assessed as inhibition of root biomass development at 5x10'-5 mol/kg measured at 21 days after seed sowing by green house trials. It counts as functional.
Experiment [9] has as its system Ipomoea grandifolia. The experiment in a line: Phytotoxicity against Ipomoea grandifolia seeds assessed as inhibition of aerial parts development at 5x10'-5 mol/kg measured at 21 days after seed sowing by green house trials. It counts as functional.
The test system of experiment [10] is Ipomoea grandifolia. The experiment is described as follows: Phytotoxicity against Ipomoea grandifolia seeds assessed as inhibition of root biomass development at […] measured at 21 days after seed sowing by green house trials.
Experiment [11] concerns Urochloa decumbens. The experiment is described as follows: Phytotoxicity against Urochloa decumbens pregerminated seeds assessed as inhibition of root biomass development at 5x10'-4 mol/l at 28 degC after 24 to 48 hr by sand based radicle elongation assay. It counts as functional.
The test system of experiment [12] is Urochloa decumbens. The experiment is described as follows: Phytotoxicity against Urochloa decumbens pregerminated seeds assessed as inhibition of aerial parts development at 5x10'-4 mol/l at 28 degC after 24 to 48 hr by sand based radicle elongation assay. It counts as functional.
Experiment [13] relates to Urochloa decumbens. The experiment in a line: Stimulation of aerial parts development in Urochloa decumbens pregerminated seeds at 5x10'-4 mol/l at 28 degC after 24 to 48 hr by sand based radicle elongation assay. It counts as functional.
Experiment [14] has as its system Urochloa decumbens. The experiment is described as follows: Stimulation of root biomass development in Urochloa decumbens pregerminated seeds at 5x10'-4 mol/l at 28 degC after 24 to 48 hr by sand based radicle elongation assay. It counts as functional.

The text below walks through data of ChEMBL document CHEMBL3046321, “Preparation of achiral and chiral (E)-enaminopyran-2,4-diones and their phytotoxic activity” (2009).

By inhibition is commonly meant the change of the read-out against control, counted positive when it falls. For `CC1=CC(=O)/C(=C(/C)NNc2ccc([N+](=O)[O-])cc2[N+](=O)[O-])C(=O)O1`, the inhibition at 1000 µM in the experiment on Cucumis sativus [1] came to 77.6%; in the experiment on Sorghum bicolor [3], 75.8%. Further, the inhibition at 100 µM in the experiment on Cucumis sativus [2] was found to be 23.4%; in the experiment with Sorghum bicolor [4], 8.3%.
As to `CC1=CC(=O)/C(=C(/C)Nc2ccccc2O)C(=O)O1`, the inhibition at 1000 µM was 69.3% in the experiment on Cucumis sativus [1] and 73.7% in the experiment with Sorghum bicolor [3]. Further, the inhibition at 100 µM in the experiment with Cucumis sativus [2] came out at 7.8%; with Sorghum bicolor [4], 39.9%.
On to `CC1=CC(=O)/C(=C(/C)Nc2ccccc2)C(=O)O1`, for which the inhibition at 1000 µM in the experiment on Cucumis sativus [1] was found to be 81.1%; in the experiment with Sorghum bicolor [3], 62%. Further, the figures for the inhibition at 100 µM with Cucumis sativus [2] and in the experiment on Sorghum bicolor [4] were -10.4% and 7.2%, respectively.
The matching figures for `COC(=O)[C@H](Cc1ccccc1)N/C(C)=C1\C(=O)C=C(C)OC1=O`: 63.1%, 24.4%, 2.1% and -10.8%.
As to `COc1ccc(N/C(C)=C2\C(=O)C=C(C)OC2=O)cc1`, the results for the inhibition at 1000 µM with Cucumis sativus [1] and in the experiment on Sorghum bicolor [3] were 33.4% and 48.2%, respectively. In addition, the figures for the inhibition at 100 µM in the experiment on Cucumis sativus [2] and with Sorghum bicolor [4] were 1.4% and 28.4%, respectively.
Turning to `CC1=CC(=O)/C(=C(/C)NNc2ccccc2)C(=O)O1`, the inhibition at 1000 µM in the experiment on Cucumis sativus [1] came out at 19.2%; in the experiment with Sorghum bicolor [3], 27.2%. Besides, the inhibition at 100 µM with Cucumis sativus [2] is 29.5%; with Sorghum bicolor [4] it was -26.5%.
`CCCN/C(C)=C1\C(=O)C=C(C)OC1=O`: the inhibition at 1000 µM in the experiment on Cucumis sativus [1] worked out at 46.2%; with Sorghum bicolor [3], 75.4%. The inhibition at 100 µM with Cucumis sativus [2] was -15.7%; in the experiment with Sorghum bicolor [4], 19.9%.
With `CC1=CC(=O)/C(=C(/C)NCc2ccccc2)C(=O)O1`, the inhibition at 500 µM in the experiment on Ipomoea grandifolia [5] was 84%; in the experiment with Ipomoea grandifolia [6], 81%. Besides, the “inhibition (INH)” value in the experiment with Urochloa decumbens [7] is recorded as 22.8%; in the experiment with Urochloa decumbens [8], 39.3%; in the experiment with Ipomoea grandifolia [9], 85.9%; in the experiment with Ipomoea grandifolia [10] it was 79.6%. Besides, the inhibition at 1000 µM in the experiment on Cucumis sativus [1] came out at 65.5%; in the experiment on Sorghum bicolor [3] it was 70.8%. Also, the inhibition at 100 µM was determined as 20.1% in the experiment on Cucumis sativus [2] and 45% in the experiment on Sorghum bicolor [4].
For the molecule `COC(=O)[C@H](C)N/C(C)=C1\C(=O)C=C(C)OC1=O`, the inhibition at 500 µM with Urochloa decumbens [11] amounted to 46%; in the experiment on Ipomoea grandifolia [5] it was 57%; with Ipomoea grandifolia [6] it was 62%; with Urochloa decumbens [12], 33%. Besides, the “inhibition (INH)” value in the experiment with Urochloa decumbens [7] is reported as 33.3%; in the experiment on Urochloa decumbens [8] it was 43.4%; in the experiment on Ipomoea grandifolia [9], 56.9%; in the experiment with Ipomoea grandifolia [10], 61.7%. In addition, the inhibition at 1000 µM was determined as 76.3% with Cucumis sativus [1] and 71.7% with Sorghum bicolor [3]. Also, the results for the inhibition at 100 µM with Cucumis sativus [2] and in the experiment with Sorghum bicolor [4] were -0.3% and 21.6%, respectively.
`COC(=O)CN/C(C)=C1\C(=O)C=C(C)OC1=O`: the inhibition at 500 µM with Urochloa decumbens [11] was 44%; in the experiment on Ipomoea grandifolia [5], 42%; in the experiment with Ipomoea grandifolia [6], 34%; in the experiment on Urochloa decumbens [12], 33%. The “inhibition (INH)” value was found to be 33.3% with Urochloa decumbens [7], 43.3% with Urochloa decumbens [8], 41.7% in the experiment on Ipomoea grandifolia [9] and 34.3% in the experiment with Ipomoea grandifolia [10]. For the same molecule, the inhibition at 1000 µM was 69.1% with Cucumis sativus [1] and 59.3% with Sorghum bicolor [3]. Moreover, the inhibition at 100 µM is -15.3% with Cucumis sativus [2] and 7% in the experiment with Sorghum bicolor [4].
As for `CC(=O)C1C(=O)C=C(C)OC1=O` (stereo not drawn) [DEHYDROACETIC ACID], the inhibition at 500 µM with Urochloa decumbens [11] was 41%; in the experiment with Urochloa decumbens [12] it was 8%. The “inhibition (INH)” value with Urochloa decumbens [7] was -41.2%; with Urochloa decumbens [8], -67.7%; with Ipomoea grandifolia [9], 7.6%; with Ipomoea grandifolia [10], 40.7%. Further, the values for the inhibition at 1000 µM in the experiment on Cucumis sativus [1] and in the experiment on Sorghum bicolor [3] were 87.6% and 82.7%, respectively. In addition, the inhibition at 100 µM in the experiment with Cucumis sativus [2] was determined as 36.7%; in the experiment with Sorghum bicolor [4] it was 34.6%. In addition, the Activity in the experiment on Urochloa decumbens [13] was 41%; in the experiment with Urochloa decumbens [14], 68%.
Turning to `CC1=CC(=O)/C(=C(/C)Nc2cc([N+](=O)[O-])ccc2O)C(=O)O1`, the inhibition at 500 µM in the experiment with Urochloa decumbens [11] is 15%; in the experiment on Ipomoea grandifolia [5], 76%; with Ipomoea grandifolia [6] it was 81%; in the experiment with Urochloa decumbens [12], 15%. Further, the “inhibition (INH)” value in the experiment with Urochloa decumbens [7] was 15%; in the experiment with Urochloa decumbens [8], 15.3%; in the experiment on Ipomoea grandifolia [9], 78.9%; with Ipomoea grandifolia [10], 79.9%. In addition, the inhibition at 1000 µM in the experiment with Cucumis sativus [1] is 58.1%; in the experiment with Sorghum bicolor [3], 55.6%. Further, the values for the inhibition at 100 µM in the experiment on Cucumis sativus [2] and in the experiment with Sorghum bicolor [4] were -12.4% and 3.9%, respectively.
Regarding `CC[C@H](C)N/C(C)=C1\C(=O)C=C(C)OC1=O`, the inhibition at 500 µM came out at 66% with Urochloa decumbens [11], 84% with Ipomoea grandifolia [5], 81% in the experiment with Ipomoea grandifolia [6] and 71% in the experiment with Urochloa decumbens [12]. For the same molecule, the “inhibition (INH)” value was 70.8% with Urochloa decumbens [7], 65.5% in the experiment with Urochloa decumbens [8], 84.4% in the experiment with Ipomoea grandifolia [9] and 83% in the experiment on Ipomoea grandifolia [10]. For the same molecule, the inhibition at 1000 µM in the experiment on Cucumis sativus [1] came to 87.5%; in the experiment with Sorghum bicolor [3], 79.3%. The inhibition at 100 µM stood at 15% in the experiment on Cucumis sativus [2] and 46.2% in the experiment with Sorghum bicolor [4].
Take `CC1=CC(=O)/C(=C(/C)Nc2ccccc2Cl)C(=O)O1`: the results for the inhibition at 1000 µM in the experiment on Cucumis sativus [1] and with Sorghum bicolor [3] were 88.3% and 85.2%, respectively. The inhibition at 100 µM with Cucumis sativus [2] is 54.5%; in the experiment on Sorghum bicolor [4], 32.9%.
On to `CC1=CC(=O)/C(=C(/C)Nc2cc(Cl)c([N+](=O)[O-])cc2O)C(=O)O1`, for which the “inhibition (INH)” value is reported as -20.3% in the experiment with Urochloa decumbens [7], -24% with Urochloa decumbens [8], 43.7% with Ipomoea grandifolia [9] and 32% in the experiment on Ipomoea grandifolia [10]. The inhibition at 1000 µM turned out to be 81.4% with Cucumis sativus [1] and 64.4% with Sorghum bicolor [3]. Moreover, the inhibition at 100 µM in the experiment with Cucumis sativus [2] was 21.8%; in the experiment on Sorghum bicolor [4], 4.3%. Also, the results for the Activity with Urochloa decumbens [13] and with Urochloa decumbens [14] were 20% and 24%, respectively.
With `COC(=O)[C@@H](N/C(C)=C1\C(=O)C=C(C)OC1=O)C(C)C`, the inhibition at 500 µM amounted to 68% with Ipomoea grandifolia [5] and 65% in the experiment with Ipomoea grandifolia [6]. The “inhibition (INH)” value in the experiment with Urochloa decumbens [7] is listed as -47.4%; in the experiment on Urochloa decumbens [8], -45.7%; in the experiment with Ipomoea grandifolia [9], 67.7%; with Ipomoea grandifolia [10], 65.3%. Moreover, the results for the inhibition at 1000 µM in the experiment with Cucumis sativus [1] and with Sorghum bicolor [3] were 80.8% and 70.5%, respectively. Further, the results for the inhibition at 100 µM in the experiment with Cucumis sativus [2] and with Sorghum bicolor [4] were -6.4% and 17.2%, respectively. The Activity in the experiment on Urochloa decumbens [13] and in the experiment with Urochloa decumbens [14] was 46% each time.
For `CCCCN/C(C)=C1\C(=O)C=C(C)OC1=O`, the inhibition at 1000 µM was 44% in the experiment on Cucumis sativus [1] and 79.7% in the experiment on Sorghum bicolor [3]. The inhibition at 100 µM with Cucumis sativus [2] is -10.4%; with Sorghum bicolor [4] it was 48.3%.
